Measured values as given in paper PMC4227885 (Science translational medicine, 2013).
Where two headings read alike, the source gives them in different places. Values belong to the compound of their own block, whether it stands above or below them.

Legend:
[1] = test system: P. berghei oocysts in Anopheles stephensi; assay: In vivo transmission blocking, mosquitoes fed on treated infected mice; details: for inhibition at 10 mg/kg: read-out: inhibition of oocyst production
Procedure, shortened: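 Mice at about 3% P. berghei parasitemia received a single oral dose of test compound (0.1–10 mg/kg) or vehicle. Female Anopheles stephensi fed on the mice 1 h after treatment. Midguts were dissected on day 10 post infection and examined for oocysts. Dihydroartemisinin and primaquine (10 mg/kg) were positive controls.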

[2] = test system: 5-strain Ames bacterial assay; assay type: cell-based
[3] = test system: P. cynomolgi liver schizonts; assay: In vitro liver stage assay in primary rhesus hepatocytes; assay type: cell-based; details: read-out: IC50 liver schizonts, 6-day incubation
[4] = test system: P. berghei infected ICR mice; assay: Thompson test, blood stage efficacy; assay type: in vivo
[5] = Metabolic stability in liver microsomes; assay type: in vitro ADME; details: in vitro incubation with liver microsomes, multiple species
[6] = test system: P. berghei (luciferase) sporozoite infections of BALB/c mice; assay: In vivo liver stage, sporozoite infection with bioluminescence imaging; details: per os one hour post infection
Procedure, shortened: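 BALB/c mice (5 per group) were infected with luciferase-expressing P. berghei sporozoites. One hour later they received a single dose of test compound by gavage; untreated mice served as controls. For bioluminescence imaging at 44 h and on days 6 and 13, mice were injected with D-luciferin and anesthetized, tracking liver and blood stages.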

[7] = test system: P. falciparum strains (D6, 3D7, Dd2, W2, recent isolates from SE Asia, TM90-C2B); assay type: cell-based, Plasmodium falciparum; details: atovaquone-resistant clinical isolate TM90-C2B
[8] = test system: 100 neurotransmitter receptors, peptide receptors, ion channels, reuptake sites, and enzymes
[9] = test system: P. berghei oocyst formation in Anopheles stephensi mosquitoes; assay: Oocyst formation after membrane feeding of drug-spiked infected blood; assay type: in vivo
Procedure, shortened: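 Mouse blood infected with GFP-expressing P. berghei was mixed with the test compound and placed at once in membrane feeders at 39 °C. It was offered to about 75 overnight-starved mosquitoes. After 7 days, fluorescent oocysts on dissected midguts were counted by semi-automated image capture and analysis. DMSO was the negative control.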

J774 mouse macrophages = assay type: cell-based
[10] = test system: P. falciparum (NF54) gametocytes (Stage I-II); assay: Inhibition of early stage gametocyte development; assay type: cell-based; details: three days exposure of Stage I-II gametocytes
[11] = target: human cytochrome bc1 (derived from HEK-293 cells) (Homo sapiens, UniProt P00156); assay: Inhibition of human cytochrome bc1 activity; assay type: biochemical
[12] = target: hERG (human-Ether-a-go-go-Related Gene) channel (Homo sapiens, UniProt Q12809); assay type: cell-based
hERG (human-Ether-a-go-go-Related Gene) channel, sequence (Q12809 whole entry): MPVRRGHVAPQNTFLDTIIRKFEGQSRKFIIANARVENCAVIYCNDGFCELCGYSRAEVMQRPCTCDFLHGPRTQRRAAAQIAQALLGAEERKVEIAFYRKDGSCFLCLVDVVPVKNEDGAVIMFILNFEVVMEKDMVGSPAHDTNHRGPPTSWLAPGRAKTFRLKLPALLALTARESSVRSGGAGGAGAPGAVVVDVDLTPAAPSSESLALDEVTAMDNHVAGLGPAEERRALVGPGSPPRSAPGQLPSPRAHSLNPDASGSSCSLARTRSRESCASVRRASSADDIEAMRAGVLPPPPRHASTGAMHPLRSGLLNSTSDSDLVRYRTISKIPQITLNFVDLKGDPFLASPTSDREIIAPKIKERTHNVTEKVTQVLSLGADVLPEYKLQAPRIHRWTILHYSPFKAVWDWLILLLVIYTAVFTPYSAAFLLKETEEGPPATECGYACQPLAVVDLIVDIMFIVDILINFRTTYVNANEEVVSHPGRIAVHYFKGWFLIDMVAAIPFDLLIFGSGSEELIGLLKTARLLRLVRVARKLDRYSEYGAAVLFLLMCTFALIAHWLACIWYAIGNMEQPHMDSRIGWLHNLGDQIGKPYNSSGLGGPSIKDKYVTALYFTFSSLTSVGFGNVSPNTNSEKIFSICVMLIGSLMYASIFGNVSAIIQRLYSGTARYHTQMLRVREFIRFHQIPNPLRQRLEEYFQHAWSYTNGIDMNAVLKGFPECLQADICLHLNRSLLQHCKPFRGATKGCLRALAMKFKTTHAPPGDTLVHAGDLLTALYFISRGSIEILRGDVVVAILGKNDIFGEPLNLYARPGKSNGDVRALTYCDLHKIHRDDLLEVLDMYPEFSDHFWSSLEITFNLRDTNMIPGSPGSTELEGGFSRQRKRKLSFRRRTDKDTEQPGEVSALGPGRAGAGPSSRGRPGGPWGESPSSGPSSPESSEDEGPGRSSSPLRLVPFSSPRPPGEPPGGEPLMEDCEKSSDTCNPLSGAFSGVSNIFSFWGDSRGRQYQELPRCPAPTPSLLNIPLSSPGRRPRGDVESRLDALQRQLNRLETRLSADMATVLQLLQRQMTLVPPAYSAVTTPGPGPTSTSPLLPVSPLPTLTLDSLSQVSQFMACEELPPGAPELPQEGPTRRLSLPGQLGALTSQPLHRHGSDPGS

P. falciparum [13] = assay: Immuno-deficient; assay type: in vivo
Procedure, shortened: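 NOD-scid IL2Rγnull-type immunodeficient mice were engrafted with human erythrocytes and infected with P. falciparum. The test compound was given orally daily for 4 consecutive days as a non-optimized suspension, not in PEG400 (3 vehicle mice, 11 treated). Parasitemia was measured by FACS, with Giemsa smears at 48 h. Blood levels were followed over 23 h after the first dose. ED90 was taken at day 7 versus vehicle. AUCED90 was estimated graphically from AUC0→23h versus log10 day-7 parasitemia for each mouse.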

[14] = test system: P. falciparum clinical isolates; assay: Ex vivo susceptibility of clinical field isolates, modified WHO microtest; assay type: cell-based, Plasmodium falciparum; details: read-out: median EC50, Papua, Indonesia
Procedure, shortened: (§1)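 Isolates were taken from patients attending malaria clinics in southern Papua, Indonesia, and tested ex vivo by a modified WHO microtest. Median IC50 was reported separately for each species. Comparisons used the Wilcoxon rank sum test.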

[15] = test system: late stage IV - V P. falciparum gametocytes; assay: Late stage gametocyte viability, high content imaging; assay type: cell-based; details: read-out: IC50 stage IV-V gametocyte viability
[16] = test system: major cytochrome P450 enzymes; assay: Cytochrome P450 inhibition; assay type: in vitro ADME; details: at concentrations needed for efficacy
P. berghei ookinete = assay: In vitro ookinete assay; assay type: cell-based; details: read-out: IC50 ookinete production
two rat cell lines = details: read-out: IC50 level, ATP levels; either of two rat cell lines, galactose medium
[17] = target: P. falciparum cytochrome bc1 (Plasmodium falciparum, UniProt Q02768); assay type: biochemical; details: read-out: IC50, nM P. falciparum cytochrome bc1; P. falciparum mitochondria
P. falciparum cytochrome bc1, sequence (Q02768 whole entry): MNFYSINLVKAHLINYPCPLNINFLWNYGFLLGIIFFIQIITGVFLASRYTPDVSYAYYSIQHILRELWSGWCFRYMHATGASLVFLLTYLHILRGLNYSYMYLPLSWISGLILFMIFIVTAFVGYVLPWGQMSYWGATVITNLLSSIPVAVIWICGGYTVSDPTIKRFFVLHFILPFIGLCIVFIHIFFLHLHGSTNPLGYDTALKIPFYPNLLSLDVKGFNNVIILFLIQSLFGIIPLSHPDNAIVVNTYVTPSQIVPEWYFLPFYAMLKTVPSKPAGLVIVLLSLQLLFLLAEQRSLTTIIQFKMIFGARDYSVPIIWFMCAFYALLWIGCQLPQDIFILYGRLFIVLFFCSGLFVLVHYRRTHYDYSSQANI

[18] = test system: exoerythrocytic stages of P. berghei; assay: In vitro liver stage assay, luciferase sporozoites on HEPG2 hepatoma cells; assay type: cell-based; details: read-out: EC50, luciferase expression, 44 h post infection
Procedure, shortened: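 Luciferase-expressing P. berghei sporozoites were added to HepG2 hepatoma monolayers and allowed to infect for 1 h. A dilution series of the test compound was then added and plates were incubated at 37 °C. Luciferase was read 44 h post infection. EC50 came from a nonlinear logistic dose-response fit.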

[19] = Aqueous solubility, kinetic and thermodynamic methods; assay type: physicochemical
Procedure, shortened: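 Kinetic method: DMSO stock diluted into various media. Thermodynamic method: equilibrium solubility with physiologically relevant media and incubation time.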

[20] = test system: P. falciparum strain 3D7 oocyst formation; assay: Standard membrane feeding assay; assay type: in vivo
[21] = test system: P. falciparum strains (D6, Dd2, TM90-C2B, V1/S); assay: In vitro isobolar testing with proguanil, fixed combination ratios; assay type: cell-based; details: isobolar testing against 4 strains
P. falciparum [22] = assay: In vitro parasite reduction ratio; assay type: cell-based
[23] = test system: P. vivax clinical isolates; assay: Ex vivo susceptibility of clinical field isolates, modified WHO microtest; assay type: cell-based, Plasmodium vivax; details: read-out: median EC50, Papua, Indonesia
Procedure, shortened: as §1

[24] = test system: human foreskin fibroblasts (HFF); assay type: cell-based
[25] = test system: murine bone marrow derived hematopoietic progenitors (CFU-GM, BFUE, CFU-GEMM); assay type: cell-based
[26] = Pharmacokinetics in mice, intravenous and oral; assay type: in vivo, mouse; details: 0.3 mg/kg oral in PEG400
Procedure, shortened: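 Non-fasted male Swiss outbred mice were used. The IV dose was 0.1 mg/kg, formulated in mouse plasma and given via the tail vein. The oral dose was 0.3 mg/kg by gavage, as a solution in undiluted PEG400.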

[27] = test system: transgenic P. falciparum clone D10yDHOD; assay: Susceptibility of transgenic clone expressing yeast DHOD; assay type: cell-based, Plasmodium falciparum
[28] = test system: P. yoelii in CD1 Swiss mice; details: for ED90: P. yoelii, 4-day test, oral, PEG400 vehicle
[29] = test system: P. falciparum strain 3D7 oocyst formation; details: comparable SMFA; cited from earlier work

SMILES: C[C@H]1[C@@H](O)O[C@@H]2O[C@@]3(C)CC[C@H]4[C@H](C)CC[C@@H]1[C@@]24OO3 [dihydroartemisinin]
inhibition at 10 mg/kg [1]: 63.7%

SMILES: COc1cc2[nH]c(C)c(-c3ccc(Oc4ccc(OC(F)(F)F)cc4)cc3)c(=O)c2cc1Cl [ELQ-300]
mutagenic potential [2]: lacks mutagenic potential
IC50 [3]: ~100 nM
curative blood stage dose ([4]; Thompson or Peter's tests): 1 mg/kg
fifty percent effective dose (ED50) ([4]; Thompson test, P. berghei, ICR mice): 0.016 mg/kg/day
stability to metabolic degradation by cytochrome P450 enzymes [5]: highly stable
single dose that completely blocked infection [6]: ≥ 0.03 mg/kg
cross-resistance with atovaquone in TM90-C2B [7]: 1.3 fold
inhibition in screen of 100 targets [8]: did not observe any significant inhibition
reduction of oocyst burden in mosquito midguts ([9]; 10 nM): 19.2%
reduction of the total oocyst count relative to controls ([9]; blood containing 100 nM): 99.4%
oocyst formation ([9]; blood containing 1 μM drug): no oocysts formed
IC50 (J774 mouse macrophages): > 10000 nM
lowest exposure preventing gametocyte development to Stage IV [10]: ≤ 0.1 µM
IC50 ([11]; read-out: IC50, nM human cytochrome bc1, derived from HEK-293 cells): > 10000 nM
IC50 [12]: > 11000 nM
dose that completely prevented transmission (oocyst development) ([1]; single oral dose, feeding one hour after treatment): ≥ 0.1 mg/kg
dose that reduced parasitemia by 90% at day 7 (ED90) (P. falciparum [13]; SCID mice, oral daily for four days, suspension formulation): 5.9 mg/kg/day
estimated exposure at the ED90 dose (AUCED90) (P. falciparum [13]; SCID mouse model, blood): 1.1 μg·h/mL/day
EC50 [14]: 14.9 nM
IC50 ([15]; 72 hr): 71.9 nM
inhibition of the major cytochrome P450 enzymes [16]: did not inhibit
IC50 (P. berghei ookinete; first 24 h of development, GFP endpoint): 56 nM
IC50 (two rat cell lines): > 100000 nM
IC50 [17]: 0.58 nM
EC50 [18]: 1.02 nM
aqueous solubility [19]: low aqueous solubility
concentration that completely blocked oocyst formation ([20]; one of two independent studies): ≥ 10 nM
reduction in oocyst formation ([20]; the other study, 10 nM): 95.9%
interaction with proguanil [21]: strong pharmacological synergism
time required to kill >99.9% of parasites (P. falciparum [22]; 10x EC50 concentration): ≈ 100 h
speed of action (P. falciparum [22]; exposure up to 120 hr): slow-acting
EC50 [23]: 17.9 nM
IC50 [24]: > 10000 nM
IC50 [25]: > 10000 nM
Tmax [26]: approximately 7.5 h
oral bioavailability [26]: approximately 100%
sensitivity of D10yDHOD transfectants [27]: insensitive
non-recrudescence dose relative to atovaquone ([28]; P. yoelii murine model): 30 times lower
ED90 [28]: 0.15 mg/kg/day
AUCED90 ([28]; mouse, in vivo): 1.4 μg·h/mL/day
drug exposure (AUC0-24 h) in peripheral blood at the ED90 ([28]; mouse, in vivo, po): 1400 ng·h/mL

IC50 ([11]; read-out: IC50 human cytochrome bc1, enzyme derived from HEK cells): 1990 nM
SMILES: Cc1[nH]c2ccccc2c(=O)c1-c1ccc(Oc2ccc(OC(F)(F)F)cc2)cc1 [ELQ-271]

SMILES: COc1ccc(C[C@H](N)C(=O)N[C@H]2[C@@H](O)[C@H](n3cnc4c(N(C)C)ncnc43)O[C@@H]2CO)cc1 [puromycin, reference compound]
IC50 ([15]; Plasmodium falciparum, 72 h): 75.3 nM

SMILES: O=C1C(O)=C([C@H]2CC[C@H](c3ccc(Cl)cc3)CC2)C(=O)c2ccccc21 [Atovaquone, reference compound]
IC50 [11]: 460 nM
IC50 (P. berghei ookinete; Plasmodium berghei, 24 h): 67 nM
ED90 [28]: 0.04 mg/kg/day

SMILES: COc1cc(NC(C)CCCN)c2ncccc2c1 (stereo not shown) [primaquine]
inhibition at 10 mg/kg [1]: 95.4%

SMILES: C[C@H]1Cc2c([nH]c3cc(Cl)c(F)cc23)[C@@]2(N1)C(=O)Nc1ccc(Cl)cc12 [NITD609]
concentration required to completely inhibit oocyst formation [29]: 500 nM
